In general, EC50 refers to the concentration giving half of the maximal effect. What is called Ki is the dissociation constant of the complex between target and ligand, obtained from inhibition or displacement. One may read the half-life as the time needed for the level to fall by half in the phase considered.

Calls of active or inactive are those of the source.

The species entered for data set [1] is Homo sapiens. The experiment in a line: Selectivity ratio, ratio of Ki for human KOR to Ki for human NOP.
Data set [2] can be described thus: Metabolic stability in Wistar rat plasma assessed as compound remaining measured after 24 hrs by HPLC analysis. The format is ADME, cell-free. The following applies: read-out: Stability. The gist of the method: (§1)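 Peptide at 1 mg/mL in sterile PBS pH 7.4 was mixed 1:1 with thawed, centrifuged Wistar rat plasma supernatant and incubated at 37°C in triplicate. Samples at 0, 1, 2, 3, 4, 6 and 24 h were quenched with acetonitrile and then 2% TFA/water, and analysed by HPLC with inline electrospray MS.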

In data set [3] the target is T1, Kappa-type opioid receptor (Homo sapiens, UniProt P41145). The experiment in a line: Agonist activity at human kappa opioid receptor expressed in CHO-K1 cells assessed as inhibition of forskolin-stimulated cAMP production incubated for 30 mins by LANCE cAMP assay. The format is cell-based. Put shortly: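 Transiently KOR-transfected CHO-K1 cells taken 24 h post-transfection, 3,000 cells/well in HBSS stimulation buffer (0.1% BSA, 0.5 mM IBMX, 5 mM HEPES, pH 7.4). Forskolin (1 µM final) and ligand added, then 30 min at RT. LANCE Eu-cAMP tracer/anti-cAMP TR-FRET read after 1 h at RT. Sigmoidal dose-response fit.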
(Cyclic AMP is a second messenger, typically raised through Gs and lowered through Gi signalling.)

The target in data set [4] is T1, Kappa-type opioid receptor. The experiment in a line: Displacement of [3H]U69593 from human kappa opioid receptor expressed in CHO-K1 cells incubated for 1 hr by 1450 microbeta scintillation counter analysis. The format is cell-based. The gist of the method: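 Membranes from transiently KOR-transfected CHO-K1 cells (~2 µg/well) used in SPA with 3H-U69,593 (1 nM). Competitor ranged 1 pM–10 µM in 50 mM Tris-HCl pH 7.4, 5 mM MgCl2, 0.1% BSA. Incubated 1 h at room temperature with shaking. Nonspecific binding defined with 10 µM dynorphin A. Sigmoidal dose-response fit; at least three independent experiments in triplicate.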

For data set [5], the species on record is Homo sapiens. The data set can be described thus: Selectivity ratio, ratio of Ki for human KOR to Ki for human MOR.
Data set [6] deals with T1, Kappa-type opioid receptor. The experiment in a line: Agonist activity at human kappa opioid receptor expressed in CHO-K1 cells assessed as ERK phosphorylation incubated for 2 hrs by Alphascreen surefire method. The format is cell-based. Put shortly:
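CHO-K1 cells transiently transfected with KOR plasmid, harvested 24 h later, plated at 50,000 cells/well and settled 24 h, then serum-starved 12 h. Ligands in serum-free medium applied 10 min at room temperature. Lysates read by AlphaScreen SureFire phospho-ERK1/2 after 2 h at 37 °C. Curves fitted by sigmoidal dose-response.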
(Alpha assays give light when donor and acceptor beads are brought close together.)

For data set [7], the species on record is Homo sapiens. The experiment in a line: Selectivity ratio, ratio of Ki for human KOR to Ki for human DOR.
The nature of data set [8]: Metabolic stability in Wistar rat plasma assessed as UrrQ[CHA][PEN]C formation by measuring relative abundance measuring after 3600 mins by HPLC analysis relative to control. The format is ADME, cell-free. Conditions: 60 h.
The subject of data set [9] is Mus musculus. The experiment in a line: Antinociceptive activity against C57BL/6 mouse model of TNBS induced chronic visceral hypersensitivity assessed as inhibition of colonic nociceptor mechanosensitivity at 1000 nM, administered topically on colon mucosal surface for 28 days. The format is functional, organism-based. Conditions: time 28.0 day. Put shortly:
(§2)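 Ex vivo single-unit extracellular recording of splanchnic colonic afferents from healthy C57BL/6 mice or CVH mice (28 days after TNBS, inflammation resolved). Baseline mechanosensitivity was measured with a 2 g von Frey probe applied 3 s to the receptive field, repeated 3–4 times 10 s apart. KOR agonist was applied to the mucosal surface for 5 min per concentration inside a small metal ring, then mechanosensitivity was re-tested.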

The test system of data set [10] is Mus musculus. The data set can be described thus: Antinociceptive activity against C57BL/6 mouse assessed as inhibition of colonic nociceptor mechanosensitivity at 1 to 1000 nM, administered topically on colon mucosal surface for 28 days. The format is functional, organism-based. Conditions: dose 1-1000 nM, time 28.0 day. The gist of the method:
as §2

Data set [11] in a line: Metabolic stability in Wistar rat plasma assessed as half life by HPLC analysis. The format is ADME, cell-free. The gist of the method:
as §1

Data set [12] can be described thus: Metabolic stability in Wistar rat plasma assessed as BzPrrQ[CHA]CC formation by measuring relative abundance measuring after 360 mins by HPLC analysis relative to control. The format is ADME, cell-free. Conditions: 6 h. The gist of the method:
as §1

In data set [13] the test system is Mus musculus. The data set can be described thus: Antinociceptive activity against C57BL/6 mouse model of TNBS induced chronic visceral hypersensitivity assessed as inhibition of colonic nociceptor mechanosensitivity at 1000 nM, administered topically on colon mucosal surface for 28 days in presence of norbinaltorphimine. The format is functional, organism-based. The following applies: time 28.0 day. The gist of the method:
as §2

Data set [14] is described as follows: Metabolic stability in Wistar rat plasma assessed as BzPrrQ[CHA][PEN]C formation by measuring relative abundance measuring after 3600 mins by HPLC analysis relative to control. The format is ADME, cell-free. The following applies: 60 h.

T1 sequence (P41145 whole entry): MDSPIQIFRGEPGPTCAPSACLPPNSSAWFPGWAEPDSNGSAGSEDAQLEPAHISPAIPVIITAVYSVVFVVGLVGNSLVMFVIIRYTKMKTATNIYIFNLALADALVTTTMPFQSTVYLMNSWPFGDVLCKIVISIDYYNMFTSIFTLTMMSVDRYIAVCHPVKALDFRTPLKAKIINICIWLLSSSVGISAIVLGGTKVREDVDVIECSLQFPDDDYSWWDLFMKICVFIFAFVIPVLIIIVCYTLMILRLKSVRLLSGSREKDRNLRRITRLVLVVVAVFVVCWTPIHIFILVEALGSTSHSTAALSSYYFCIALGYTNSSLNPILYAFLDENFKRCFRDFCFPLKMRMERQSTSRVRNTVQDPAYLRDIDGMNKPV

On to `CC1(C)SSC[C@@H](C(N)=O)NC(=O)[C@H]1NC(=O)[C@H](CC1CCCCC1)NC(=O)[C@H](CCC(N)=O)NC(=O)[C@@H](CCCNC(=N)N)NC(=O)[C@@H](CCCNC(=N)N)NC(=O)[C@@H]1CCC(=O)N1`, for which the Ratio Ki is more than 25000 in [1], more than 39000 in data set [5] and more than 1200 in data set [7]. In addition, the remaining at 24 h in [2] came out at 100%. The values for the EC50 in [3] and in [6] were 10.5 nM and 450 nM, respectively. In addition, in data set [4], the Ki worked out at 1.3 nM. In data set [8], the Activity is recorded as 1.

For `N=C(N)NCCC[C@@H](NC(=O)[C@@H](CCCNC(=N)N)NC(=O)[C@@H]1CCCN1C(=O)c1ccccc1)C(=O)N[C@@H](CCC(N)=O)C(=O)N[C@@H](CC1CCCCC1)C(=O)N[C@H]1CSSC[C@@H](C(N)=O)NC1=O`, in [9], the inhibition entry was “Dose-Dependent Effect”. Moreover, the Ratio Ki in data set [1] is more than 45000; in [5], more than 250000; in data set [7] it was more than 250000. The EC50 came to 0.41 nM in [3] and 0.36 nM in [6]. This molecule gave a Ki in data set [4] of 0.25 nM. Besides, the inhibition result in data set [10] and in [13] was “inactive” in each case. Besides, the half-life in [11] was determined as 4 h. Also, the Activity in [12] is 1.

Turning to `CC1(C)SSC[C@@H](C(N)=O)NC(=O)[C@H]1NC(=O)[C@H](CC1CCCCC1)NC(=O)[C@H](CCC(N)=O)NC(=O)[C@@H](CCCNC(=N)N)NC(=O)[C@@H](CCCNC(=N)N)NC(=O)[C@@H]1CCCN1C(=O)c1ccccc1`, the remaining at 24 h in [2] came out at 95%. In [4], the Ki was 1140 nM. In addition, the Activity in [14] turned out to be 1.

(Values after ChEMBL document CHEMBL5252514, “Conopeptide-Derived κ-Opioid Agonists (Conorphins): Potent, Selective, and Metabolic Stable Dynorphin A Mimetics with Antinociceptive Properties” (J Med Chem, 2016).)
